The structures appear in SMILES notation. Where a SMILES comes first, the peptide text is derived from it. [ ]: non-standard residue; d: D form. The star is where a group is joined. Dmt = Cc1cc(O)cc(C)c1C[C@H](N)C(=O)O; Tic = O=C(O)[C@@H]1Cc2ccccc2CN1; Cbz = O=C(OCc1ccccc1)*

4 compounds from ChEMBL document CHEMBL1145172, “From the potent and selective mu opioid receptor agonist H-Dmt-d-Arg-Phe-Lys-NH(2) to the potent delta antagonist H-Dmt-Tic-Phe-Lys(Z)-OH” (J Med Chem, 2005) can be followed below.

A short description of test [1]: Inhibition constant against synaptosomal Delta Opioid Receptor. The method in brief: (§1)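 Competitive binding on synaptosomal membranes from several separate preparations, run as independent duplicate assays with five to eight peptide doses each. Ki derived by the Cheng–Prusoff relation. Values reported as mean ± SE with n repetitions.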
The target of test [2] is T1, Delta-type opioid receptor (Mus musculus, UniProt P32300). The test can be described thus: Agonistic activity against delta opioid receptor of mouse vas deferens assay. The test is classed as functional, tissue-based. Summed up: (§2)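 Electrically stimulated isolated tissue: guinea pig ileum for μ and mouse vas deferens for δ. Agonist IC50 taken from dose–response curves. Values are mean ± SE from at least five fresh tissue samples.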

The next test concerns the target Mu-type opioid receptor (Cavia porcellus, UniProt P97266). The test can be described thus: Agonist activity against mu opioid receptor of guinea pig ileum. The test is classed as functional, tissue-based. Summed up: as §2
Test [3] in a line: Inhibition constant against synaptosomal Mu opioid receptor. Summed up:
as §1

Test [4] has as its target Opioid receptors; mu & delta (Homo sapiens) (UniProt P41143+P35372). The test can be described thus: Selectivity for synaptosomal Mu rather than Delta Opioid Receptors. The test is classed as protein assay.
Test [5] addresses T1, Delta-type opioid receptor. Kind of test: Antagonist activity in mouse vas deferens assay. Conditions: read-out: pA2 (converted). It counts as functional, tissue-based. Summed up: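 Electrically stimulated mouse vas deferens, with deltorphin C as the δ agonist. Antagonism expressed as pA2: the negative log of the molar antagonist concentration that doubles the agonist concentration needed to restore the original submaximal response.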

T1 sequence (P32300 whole entry): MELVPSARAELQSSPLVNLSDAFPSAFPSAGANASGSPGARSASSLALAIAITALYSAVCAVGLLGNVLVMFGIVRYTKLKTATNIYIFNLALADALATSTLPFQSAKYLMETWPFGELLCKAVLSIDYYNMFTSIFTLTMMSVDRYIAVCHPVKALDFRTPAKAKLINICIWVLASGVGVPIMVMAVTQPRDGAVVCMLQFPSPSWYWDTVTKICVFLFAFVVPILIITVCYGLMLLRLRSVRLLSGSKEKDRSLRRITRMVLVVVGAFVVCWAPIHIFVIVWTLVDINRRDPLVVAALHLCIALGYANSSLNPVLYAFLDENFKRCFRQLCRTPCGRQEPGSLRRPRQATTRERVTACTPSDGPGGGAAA
Sequence of Mu-type opioid receptor (P97266 whole entry): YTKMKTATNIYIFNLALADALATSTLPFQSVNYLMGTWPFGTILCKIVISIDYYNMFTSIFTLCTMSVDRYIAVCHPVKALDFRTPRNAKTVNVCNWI
Sequence of Opioid receptors; mu & delta (Homo sapiens) (P35372 whole entry, looked up): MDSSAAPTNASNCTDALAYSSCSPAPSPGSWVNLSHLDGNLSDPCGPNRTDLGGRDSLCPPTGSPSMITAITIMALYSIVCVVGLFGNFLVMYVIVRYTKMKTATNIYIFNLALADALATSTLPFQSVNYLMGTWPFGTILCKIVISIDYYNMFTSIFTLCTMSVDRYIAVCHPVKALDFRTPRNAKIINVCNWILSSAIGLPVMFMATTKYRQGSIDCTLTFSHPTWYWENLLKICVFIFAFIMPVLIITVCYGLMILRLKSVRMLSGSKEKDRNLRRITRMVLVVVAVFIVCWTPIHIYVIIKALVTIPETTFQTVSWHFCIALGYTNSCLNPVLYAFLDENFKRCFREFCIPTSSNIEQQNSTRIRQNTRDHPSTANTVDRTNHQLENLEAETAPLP
Sequence of Opioid receptors; mu & delta (Homo sapiens) (P41143 whole entry, looked up): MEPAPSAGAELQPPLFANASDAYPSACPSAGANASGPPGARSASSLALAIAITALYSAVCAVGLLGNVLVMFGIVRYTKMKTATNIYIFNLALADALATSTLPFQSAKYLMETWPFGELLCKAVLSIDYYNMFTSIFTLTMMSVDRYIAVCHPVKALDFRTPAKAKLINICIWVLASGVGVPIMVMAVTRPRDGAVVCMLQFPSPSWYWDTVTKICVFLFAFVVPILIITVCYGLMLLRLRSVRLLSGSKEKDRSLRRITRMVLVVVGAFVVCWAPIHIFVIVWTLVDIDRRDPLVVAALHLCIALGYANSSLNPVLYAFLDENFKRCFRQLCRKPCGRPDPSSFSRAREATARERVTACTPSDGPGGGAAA

In the case of `Cc1cc(O)cc(C)c1C[C@H](N)C(=O)N[C@H](CCCN=C(N)N[N+](=O)[O-])C(=O)N[C@@H](Cc1ccccc1)C(=O)N[C@@H](CCCCNC(=O)OCc1ccccc1)C(N)=O`, the Ki in test [1] came to 24.2 nM; in test [3] it was 0.15 nM. Further, the figures for the IC50 (in test [2]; on Mu-type opioid receptor) were 1.69 nM and 0.509 nM, respectively.

`Cc1cc(O)cc(C)c1C[C@H](N)C(=O)N1Cc2ccccc2C[C@H]1C(=O)N[C@@H](Cc1ccccc1)C(=O)N[C@@H](CCCCNC(=O)OCc1ccccc1)C(N)=O` (H-[Dmt][Tic]FK(Cbz)-NH2) had a Selectivity in test [4] of 5. Also, the Ki in test [1] is 0.23 nM; in test [3], 1.14 nM. Moreover, the IC50 is more than 10000 nM in test [2] and 1890 nM on Mu-type opioid receptor. For the same compound, the Kb in test [5] is 3.8 nM.

`Cc1cc(O)cc(C)c1C[C@H](N)C(=O)N[C@H](CCC/N=C(/N)N[N+](=O)[O-])C(=O)N[C@@H](Cc1ccccc1)C(=O)N[C@@H](CCCCNC(=O)OCc1ccccc1)C(=O)O`: the Ki in test [1] is 47.6 nM; in test [3] it was 1.45 nM. Further, the results for the IC50 (in test [2]; at Mu-type opioid receptor) were 682 nM and 63 nM, respectively.

As to `Cc1cc(O)cc(C)c1C[C@H](N)C(=O)N1Cc2ccccc2C[C@H]1C(=O)N[C@@H](Cc1ccccc1)C(=O)N[C@@H](CCCCNC(=O)OCc1ccccc1)C(=O)O` (H-[Dmt][Tic]FK(Cbz)-OH), the Selectivity in test [4] was found to be 145. Besides, the IC50 (in test [2]; on Mu-type opioid receptor) was more than 10000 nM throughout. For the same compound, the Kb in test [5] is 0.00372 nM.

A word on the Ki: it is a dissociation constant, usually derived from enzyme kinetics or from competition with a known ligand. A low value points to tighter binding. Broadly, the IC50 is the point on the concentration scale where inhibition reaches its midpoint. A higher IC50 goes with weaker potency.
